From ChEMBL document CHEMBL2375307, “Synthesis and identification of β-aryloxyquinoline based diversely fluorine substituted N-aryl quinolone derivatives as a new class of antimicrobial, antituberculosis and antioxidant agents” (Eur J Med Chem, 2013) come the findings set out here.

Converted amounts (≈) assume the structure as drawn.

In one data set the test system is Bacillus subtilis. The experiment in a line: Antibacterial activity against Bacillus subtilis MTCC 441 assessed as growth inhibition after overnight incubation by NCCLS broth microdilution method. Type of data set: functional. In outline: (§1)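 Broth microdilution per NCCLS in Mueller Hinton broth, compounds diluted in DMSO. Primary screen at 500, 250 and 200 µg/mL; actives retested at 100, 62.5, 50, 25 and 12.5 µg/mL. Tubes incubated overnight at 37 °C. […] Non-growing tubes subcultured overnight at 37 °C to judge bacteriostatic versus bactericidal action.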
In general terms: In broth dilution the organism is exposed to a series of concentrations in liquid medium.

A short description of data set [1]: Toxicity in brine shrimps cysts assessed as mortality at 5 ug/ml after 24 hrs relative to control. The data set is classed as organism-based. Particulars: artemia, in vivo.
A further data set has as its system Escherichia coli. The experiment in a line: Antibacterial activity against Escherichia coli MTCC 443 assessed as growth inhibition after overnight incubation by NCCLS broth microdilution method. Type of data set: functional. The method, boiled down: as §1
The next data set relates to Salmonella typhi. The experiment in a line: Antibacterial activity against Salmonella typhi MTCC 98 assessed as growth inhibition after overnight incubation by NCCLS broth microdilution method. The data set is classed as functional, Salmonella enterica subsp. enterica serovar Typhi. To be noted: Salmonella enterica.
In data set [2] the test system is Mycobacterium tuberculosis. The experiment in a line: Antitubercular activity against Mycobacterium tuberculosis H37Rv assessed as growth inhibition at 250 ug/mL after 12 to 28 days by Lowenstein-Jensen method relative to control. The data set is classed as functional. To be noted: read-out: GI. In outline: (§2)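 Modified Lowenstein-Jensen method. Compound at 250 in DMSO added to liquid L-J medium, then sterilized by inspissation and incubated 24 h at 37 °C. Streaked with H37Rv harvested in 0.85% saline (5 × 10⁴ bacilli/tube) and incubated at 37 °C. Colonies read at 12, 22 and 28 days versus drug-free control; no colonies or <20 colonies scored as inhibition.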

The next data set relates to Streptococcus pneumoniae. The experiment in a line: Antibacterial activity against Streptococcus pneumoniae MTCC 1936 assessed as growth inhibition after overnight incubation by NCCLS broth microdilution method. The data set is classed as functional. The method, boiled down:
as §1

A short description of data set [3]: Toxicity in brine shrimps cysts assessed as mortality after 24 hrs relative to control. The data set is classed as organism-based. To be noted: artemia, in vivo.
Data set [4] is described as follows: Toxicity in brine shrimps cysts assessed as mortality at 30 ug/mL after 24 hrs relative to control. Type of data set: organism-based. To be noted: artemia, in vivo.
Another data set has as its system Candida albicans. The experiment in a line: Antifungal activity against Candida albicans MTCC 227 assessed as growth inhibition after overnight incubation by NCCLS broth microdilution method. Type of data set: functional. In outline: as §1
The nature of data set [5]: Toxicity in brine shrimps cysts assessed as mortality at 10 ug/mL after 24 hrs relative to control. The data set is classed as organism-based. Particulars: artemia, in vivo.
Another data set has as its system Vibrio cholerae. The experiment in a line: Antibacterial activity against Vibrio cholerae MTCC 3906 assessed as growth inhibition after overnight incubation by NCCLS broth microdilution method. Type of data set: functional.
A short description of data set [6]: Antioxidant activity of the compound assessed as ascorbic acid equivalent of ferric tripyridyl triazine reducing activity at 200 ug/mL after 15 mins by FRAP assay. The data set is classed as functional. In outline: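 FRAP, modified Benzie and Strain method. Fe(III)-TPTZ reagent made with TPTZ in 40 mM HCl, FeCl3 solution and acetate buffer pH 3.6. 200 µL sample solution mixed with 3 mL reagent and held 15 min at 37 °C. Fe(II)-TPTZ read at 593 nm against an ascorbic acid standard, expressed as ascorbic acid equivalents (mmol/100 g compound).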

Data set [7] in a line: Toxicity in brine shrimps cysts assessed as mortality at 20 ug/mL after 24 hrs relative to control. The data set is classed as organism-based. To be noted: artemia, in vivo.
The nature of data set [8]: Toxicity in brine shrimps cysts assessed as mortality at 50 ug/mL after 24 hrs relative to control. Type of data set: organism-based. Particulars: artemia, in vivo.
A further data set relates to Clostridium tetani. The experiment in a line: Antibacterial activity against Clostridium tetani MTCC 449 assessed as growth inhibition after overnight incubation by NCCLS broth microdilution method. Type of data set: functional.
A short description of data set [9]: Toxicity in brine shrimps cysts assessed as mortality at 40 ug/mL after 24 hrs relative to control. Type of data set: organism-based. To be noted: artemia, in vivo.
For data set [10], the system named is Mycobacterium tuberculosis. The experiment in a line: Antitubercular activity against Mycobacterium tuberculosis H37Rv assessed as growth inhibition after 12 to 28 days by Lowenstein-Jensen method. Type of data set: functional. The method, boiled down: as §2
Another data set concerns Aspergillus fumigatus. The experiment in a line: Antifungal activity against Aspergillus fumigatus MTCC 3008 assessed as growth inhibition after overnight incubation by NCCLS broth microdilution method. Type of data set: functional. The method, boiled down: as §1

As usually defined, the MIC is the smallest concentration in the dilution series that meets the test's criterion for growth inhibition. As usually defined, the mortality is the percentage killed. Broadly, the LC50 is the concentration that kills 50% of the test population. In the case of `N#CC1=C(N)N(c2cccc(C(F)(F)F)c2)C2=C(C(=O)CCC2)C1c1cc2cc(Cl)ccc2nc1Oc1ccc(C#N)cc1` (centres undefined), the MIC with Bacillus subtilis was found to be 200 µg/mL (≈ 327 µM); in the data set on Escherichia coli, 250 µg/mL (≈ 408 µM); in the data set on Salmonella typhi it was 200 µg/mL (≈ 327 µM); with Streptococcus pneumoniae, 62.5 µg/mL (≈ 102 µM); in the data set on Candida albicans, 1000 µg/mL (≈ 1630 µM); with Vibrio cholerae, 62.5 µg/mL (≈ 102 µM). Further, the MIC stood at 200 µg/mL (≈ 327 µM) in the data set with Clostridium tetani, 25 µg/mL (≈ 40.8 µM) in [10] and 1000 µg/mL (≈ 1630 µM) in the data set on Aspergillus fumigatus. Moreover, in [1], the mortality at 24 h, 5 ug/ml is 0%. The inhibition of growth at 250 µg/mL in data set [2] came out at 99%. Also, the median lethal concentration (LC50) at 24 h in data set [3] is 37.8 µg/mL (≈ 61.7 µM). The mortality at 24 h, 30 ug/mL in data set [4] worked out at 40%. Further, the mortality at 24 h, 10 ug/mL in data set [5] came out at 10%. Moreover, the Activity in data set [6] was found to be 5.15 equiv. The mortality at 24 h, 20 ug/mL in data set [7] came to 20%. Further, in data set [8], the mortality at 24 h, 50 ug/mL was 70%. The mortality at 24 h, 40 ug/mL in data set [9] was determined as 50%.

For `CC1(C)CC(=O)C2=C(C1)N(c1cccc(C(F)(F)F)c1)C(N)=C(C#N)C2c1cc2cc(Cl)ccc2nc1Oc1ccc(C#N)cc1` (centres undefined), the MIC with Bacillus subtilis was 250 µg/mL (≈ 391 µM); in the data set with Escherichia coli, 125 µg/mL (≈ 195 µM); in the data set on Salmonella typhi, 125 µg/mL (≈ 195 µM); in the data set with Streptococcus pneumoniae, 125 µg/mL (≈ 195 µM); in the data set with Candida albicans, > 1000 µg/mL; in the data set on Vibrio cholerae it was 100 µg/mL (≈ 156 µM). For the same molecule, the MIC in the data set with Clostridium tetani stood at 250 µg/mL (≈ 391 µM); in data set [10], 62.5 µg/mL (≈ 97.6 µM); in the data set with Aspergillus fumigatus, 1000 µg/mL (≈ 1560 µM). Also, in data set [1], the mortality at 24 h, 5 ug/ml stood at 10%. Also, in data set [2], the inhibition of growth at 250 µg/mL came to 98%. Further, the LC50 at 24 h in data set [3] was determined as 23.3 µg/mL (≈ 36.5 µM). Further, the mortality at 24 h, 30 ug/mL in data set [4] was 50%. For the same molecule, in data set [5], the mortality at 24 h, 10 ug/mL is 20%. Also, the Activity in [6] worked out at 7.13 equiv. Also, in [7], the mortality at 24 h, 20 ug/mL amounted to 40%. In data set [8], the mortality at 24 h, 50 ug/mL came to 80%. Moreover, the mortality at 24 h, 40 ug/mL in data set [9] came out at 70%.

Consider `N#CC1=C(N)N(c2ccc(F)c(F)c2)C2=C(C(=O)CCC2)C1c1cc2cc(Cl)ccc2nc1Oc1ccc(C#N)cc1` (centres undefined), for which the minimal inhibitory concentration (MIC) with Bacillus subtilis amounted to 125 µg/mL (≈ 216 µM); with Escherichia coli it was 200 µg/mL (≈ 345 µM); in the data set with Salmonella typhi it was 250 µg/mL (≈ 431 µM); in the data set on Streptococcus pneumoniae it was 200 µg/mL (≈ 345 µM); in the data set on Candida albicans, 1000 µg/mL (≈ 1720 µM); with Vibrio cholerae, 100 µg/mL (≈ 172 µM). Besides, the figures for the MIC (with Clostridium tetani; in data set [10]; with Aspergillus fumigatus) were 200 µg/mL (≈ 345 µM), 100 µg/mL (≈ 172 µM) and > 1000 µg/mL, respectively. For the same molecule, the mortality at 24 h, 5 ug/ml in [1] came to 20%. Moreover, the inhibition of growth at 250 µg/mL in data set [2] came out at 95%. Also, the LC50 at 24 h in [3] is 14.1 µg/mL (≈ 24.3 µM). Also, in data set [4], the mortality at 24 h, 30 ug/mL was 70%. In addition, the mortality at 24 h, 10 ug/mL in data set [5] stood at 40%. Moreover, in [6], the Activity turned out to be 2.97 equiv. For the same molecule, the mortality at 24 h, 20 ug/mL in data set [7] was 60%. Also, in [8], the mortality at 24 h, 50 ug/mL was found to be 90%. In data set [9], the mortality at 24 h, 40 ug/mL amounted to 80%.
